Assay results reported in ChEMBL document CHEMBL1143280, “Discovery and optimization of imidazo[1,2-a]pyridine inhibitors of insulin-like growth factor-1 receptor (IGF-1R)” (Bioorg Med Chem Lett, 2009).

Experiments:
[1] = molecular target: Mitogen-activated protein kinase 14 (Homo sapiens, UniProt Q16539); experiment: Inhibition of p38alpha
[2] = Antiproliferative activity against human SK-ES cells after 72 hrs by Celltiter assay; format: functional, cell-based
Outline: (§1)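 Cells seeded in 96-well dishes and incubated overnight at 37 °C, then exposed to a range of inhibitor concentrations for 72 h. Proliferation read by CellTiter-Glo luminescence per manufacturer's protocol. IC50 from 4-parameter curve fit.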

Canis familiaris [3] = experiment: Volume of distribution at steady state in Beagle dog at 7.2 mg/kg, po; format: ADME, organism-based, Canis lupus familiaris; parameters: dose 7.2 mg/kg, route oral; conditions: in vivo
Outline: (§2)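 Compound given as solution in 1.0% DMSO, 20% Captisol in saline (IV) or water (PO); dog PO given as partial suspension. IV doses 0.6–1.3 mg/kg, PO 2.1–7.2 mg/kg by species. Male Sprague–Dawley rats, male beagle dogs, male cynomolgus monkeys. Data over 0–24 h; dose-normalized AUC as ng h/mL/(mg/kg).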

A549 = experiment: Antiproliferative activity against human A549 cells after 72 hrs by Celltiter assay; format: functional, cell-based; conditions: A549, 72 h; outline: as §1
[4] = molecular target: Epidermal growth factor receptor (Homo sapiens, UniProt P00533); experiment: Inhibition of EGFR
Rattus norvegicus [5] = experiment: Dose normalized AUC in Sprague-Dawley rat at 3 mg/kg, po; format: ADME, organism-based; parameters: dose 3 mg/kg, route oral; conditions: in vivo; outline: as §2
Insulin receptor [6] = molecular target: T1, Insulin receptor (Homo sapiens, UniProt P06213); experiment: Inhibition of human insulin receptor autophosphorylation in transfected mouse NIH3T3 cells; format: cell-based
Outline: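 NIH-3T3 cells expressing human IR were grown on collagen-coated plates for 24 h, then given inhibitor or DMSO. After 2 h they were stimulated with bovine insulin for 15 min and lysed in RIPA. Lysates were captured overnight at 4 °C on anti-IRβ plates. Phospho-IR was detected by Eu-phosphotyrosine antibody time-resolved fluorescence (340/615 nm), and total IR by anti-IR. IC50 was taken from the phospho/total ratio curves.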

Rattus norvegicus [7] = experiment: Volume of distribution at steady state in Sprague-Dawley rat at 3 mg/kg, po; format: ADME, organism-based; parameters: dose 3 mg/kg, route oral; conditions: in vivo; outline: as §2
Canis familiaris [8] = experiment: Dose normalized AUC in Beagle dog at 7.2 mg/kg, po; format: ADME, organism-based, Canis lupus familiaris; parameters: dose 7.2 mg/kg, route oral; conditions: in vivo; outline: as §2
[9] = molecular target: Tyrosine-protein kinase Lck (Homo sapiens, UniProt P06239); experiment: Inhibition of LCK
[10] = molecular target: Receptor tyrosine-protein kinase erbB-4 (Homo sapiens, UniProt Q15303); experiment: Inhibition of ErbB4
[11] = Oral bioavailability in Sprague-Dawley rat at 3 mg/kg; format: ADME, organism-based; conditions: in vivo; outline: as §2
[12] = molecular target: T2, Insulin-like growth factor 1 receptor (Homo sapiens, UniProt P08069); experiment: Inhibition of human IGF1R autophosphorylation in transfected mouse NIH3T3 cells; format: cell-based
[13] = Clearance in Beagle dog at 7.2 mg/kg, po; format: ADME, organism-based, Canis lupus familiaris; parameters: dose 7.2 mg/kg, route oral; conditions: in vivo; outline: as §2
Aurora kinase B = Aurora kinase B (Homo sapiens, UniProt Q96GD4); experiment: Inhibition of Aurora B
[14] = Oral bioavailability in Beagle dog at 7.2 mg/kg; format: ADME, organism-based, Canis lupus familiaris; conditions: in vivo; outline: as §2
[15] = Oral bioavailability in cynomolgus monkey at 2.1 mg/kg; format: ADME, organism-based, Macaca fascicularis; conditions: in vivo; outline: as §2
[16] = molecular target: T2, Insulin-like growth factor 1 receptor; experiment: Binding affinity to IGF1R by liquid scintillation counting; conditions: read-out: Ki(app)
Outline: (§3)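 Activated IGF-1R or IR kinase domains (pre-activated at 500 nM with 1 mM ATP for 30 min in pH 7.2 Hepes/MgCl2/BSA buffer with phosphatase inhibitors) were used at 0.5 nM final. Enzyme and ATP were pre-incubated with inhibitor for 6 h. […] Product was filter-captured and scintillation-counted. IC50 was converted to apparent Ki by Cheng–Prusoff.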

LP-1 = experiment: Antiproliferative activity against human LP-1 cells after 72 hrs by Celltiter assay; format: functional, cell-based; conditions: LP-1, 72 h; outline: as §1
Cynomolgus monkey [17] = experiment: Dose normalized AUC in cynomolgus monkey at 2.1 mg/kg, po; format: ADME, organism-based, Macaca fascicularis; parameters: dose 2.1 mg/kg, route oral; conditions: in vivo; outline: as §2
[18] = Clearance in Sprague-Dawley rat at 3 mg/kg, po; format: ADME, organism-based; parameters: dose 3 mg/kg, route oral; conditions: in vivo; outline: as §2
[19] = molecular target: Receptor tyrosine-protein kinase erbB-2 (Homo sapiens, UniProt P04626); experiment: Inhibition of ErbB2
[20] = Antiproliferative activity against human TC71 cells after 72 hrs by Celltiter assay; format: functional, cell-based; conditions: TC-71, 72 h; outline: as §1
Aurora kinase A = molecular target: T3, Aurora kinase A (Homo sapiens, UniProt O14965); experiment: Inhibition of Aurora A
T3 sequence (O14965 whole entry): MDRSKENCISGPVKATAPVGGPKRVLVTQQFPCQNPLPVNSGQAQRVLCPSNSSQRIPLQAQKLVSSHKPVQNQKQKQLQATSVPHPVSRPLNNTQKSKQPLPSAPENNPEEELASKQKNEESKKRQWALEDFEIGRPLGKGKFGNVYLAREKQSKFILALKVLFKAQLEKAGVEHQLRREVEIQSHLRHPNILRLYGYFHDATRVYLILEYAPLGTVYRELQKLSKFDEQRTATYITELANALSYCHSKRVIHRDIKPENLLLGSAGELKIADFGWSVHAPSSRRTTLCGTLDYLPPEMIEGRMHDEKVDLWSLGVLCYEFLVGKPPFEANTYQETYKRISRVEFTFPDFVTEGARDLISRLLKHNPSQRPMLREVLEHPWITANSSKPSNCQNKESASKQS

Cynomolgus monkey [21] = experiment: Volume of distribution at steady state in cynomolgus monkey at 2.1 mg/kg, po; format: ADME, organism-based, Macaca fascicularis; parameters: dose 2.1 mg/kg, route oral; conditions: in vivo; outline: as §2
Insulin receptor [22] = molecular target: T1, Insulin receptor; experiment: Binding affinity to insulin receptor by liquid scintillation counting; conditions: read-out: Ki(app); outline: as §3
[23] = Antiproliferative activity against human NCI-H929 cells after 72 hrs by Celltiter assay; format: functional, cell-based; conditions: NCI-H929, 72 h; outline: as §1
COLO 205 = experiment: Antiproliferative activity against human COLO205 cells after 72 hrs by Celltiter assay; format: functional, cell-based; conditions: COLO 205, 72 h; outline: as §1
[24] = molecular target: T2, Insulin-like growth factor 1 receptor; experiment: Inhibition of GST-tagged IGF1R (957-1367) expressed in baculovirus by time-resolved fluorescence assay
[25] = Clearance in cynomolgus monkey at 2.1 mg/kg, po; format: ADME, organism-based, Macaca fascicularis; parameters: dose 2.1 mg/kg, route oral; conditions: in vivo; outline: as §2
HFF = experiment: Antiproliferative activity against HFF cells after 72 hrs by Celltiter assay; format: cell-based; conditions: Homo sapiens; outline: as §1
Insulin receptor [26] = molecular target: T1, Insulin receptor; experiment: Inhibition of GST-tagged insulin receptor expressed in baculovirus by time-resolved fluorescence assay
Outline: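 GST-tagged IR intracellular domain (aa 979–1382), baculovirus-expressed, activated at 2.7 µM with 2 mM ATP in 50 mM Hepes pH 7.5, 10 mM MgCl2, BSA. Phosphopeptide by TRF with streptavidin-allophycocyanin and Eu-anti-phosphotyrosine. n ≥ 2.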

[27] = molecular target: Serine/threonine-protein kinase B-raf (Homo sapiens, UniProt P15056, V600E); experiment: Inhibition of B-raf V600E mutant
Mus musculus [28] = experiment: Dose normalized AUC (0 to 6 hrs) in po dosed mouse; format: ADME, organism-based; parameters: time < 6 hr, route oral; conditions: in vivo
Outline: (§4)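 Oral dosing in mice; dose-normalized AUC in ng h/mL/(mg/kg) calculated over 0–6 h.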

[29] = Clearance in po dosed mouse; format: ADME, organism-based; conditions: in vivo
Mus musculus [30] = experiment: Dose normalized AUC (0 to 6 hrs) in mouse at 7.3 mg/kg, po; format: ADME, organism-based; parameters: time < 6 hr, dose 7.3 mg/kg, route oral; conditions: in vivo; outline: as §4

T2 sequence (P08069 31-736 limits assumed): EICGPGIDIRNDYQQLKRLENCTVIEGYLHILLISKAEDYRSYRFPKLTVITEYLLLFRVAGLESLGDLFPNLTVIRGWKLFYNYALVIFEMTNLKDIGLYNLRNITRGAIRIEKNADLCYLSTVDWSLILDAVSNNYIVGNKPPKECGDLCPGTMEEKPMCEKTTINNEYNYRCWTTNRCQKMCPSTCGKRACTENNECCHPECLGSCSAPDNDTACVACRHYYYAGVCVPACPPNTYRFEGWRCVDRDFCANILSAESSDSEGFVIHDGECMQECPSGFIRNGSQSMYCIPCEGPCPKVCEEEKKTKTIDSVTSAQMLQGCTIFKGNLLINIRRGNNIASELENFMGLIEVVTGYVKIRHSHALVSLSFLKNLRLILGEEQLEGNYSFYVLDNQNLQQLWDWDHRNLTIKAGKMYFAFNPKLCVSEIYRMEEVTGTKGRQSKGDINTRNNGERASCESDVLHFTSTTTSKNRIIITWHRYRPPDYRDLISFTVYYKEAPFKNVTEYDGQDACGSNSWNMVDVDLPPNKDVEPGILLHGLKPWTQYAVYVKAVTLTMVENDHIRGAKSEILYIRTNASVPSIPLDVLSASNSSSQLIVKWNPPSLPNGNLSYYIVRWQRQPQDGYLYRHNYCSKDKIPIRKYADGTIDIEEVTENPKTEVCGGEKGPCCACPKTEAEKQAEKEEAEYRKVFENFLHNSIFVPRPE
T2 sequence (P08069 741-1367 limits assumed): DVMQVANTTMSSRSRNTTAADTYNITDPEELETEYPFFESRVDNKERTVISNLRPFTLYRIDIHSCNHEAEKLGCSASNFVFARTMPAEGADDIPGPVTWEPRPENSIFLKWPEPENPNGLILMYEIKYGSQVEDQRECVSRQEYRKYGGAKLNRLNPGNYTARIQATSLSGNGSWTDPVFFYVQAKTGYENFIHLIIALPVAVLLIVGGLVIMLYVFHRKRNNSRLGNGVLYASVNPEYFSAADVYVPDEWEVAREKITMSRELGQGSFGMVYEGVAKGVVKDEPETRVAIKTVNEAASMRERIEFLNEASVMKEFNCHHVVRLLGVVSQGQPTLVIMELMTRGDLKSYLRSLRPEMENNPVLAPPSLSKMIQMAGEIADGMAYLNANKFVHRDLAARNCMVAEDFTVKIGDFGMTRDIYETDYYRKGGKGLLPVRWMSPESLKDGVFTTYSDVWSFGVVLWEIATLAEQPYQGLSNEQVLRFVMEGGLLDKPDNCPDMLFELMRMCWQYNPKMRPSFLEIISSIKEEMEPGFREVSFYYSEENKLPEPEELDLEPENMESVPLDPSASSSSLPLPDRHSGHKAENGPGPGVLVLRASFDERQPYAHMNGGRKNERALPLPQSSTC
T1 sequence (P06213 28-758 limits assumed): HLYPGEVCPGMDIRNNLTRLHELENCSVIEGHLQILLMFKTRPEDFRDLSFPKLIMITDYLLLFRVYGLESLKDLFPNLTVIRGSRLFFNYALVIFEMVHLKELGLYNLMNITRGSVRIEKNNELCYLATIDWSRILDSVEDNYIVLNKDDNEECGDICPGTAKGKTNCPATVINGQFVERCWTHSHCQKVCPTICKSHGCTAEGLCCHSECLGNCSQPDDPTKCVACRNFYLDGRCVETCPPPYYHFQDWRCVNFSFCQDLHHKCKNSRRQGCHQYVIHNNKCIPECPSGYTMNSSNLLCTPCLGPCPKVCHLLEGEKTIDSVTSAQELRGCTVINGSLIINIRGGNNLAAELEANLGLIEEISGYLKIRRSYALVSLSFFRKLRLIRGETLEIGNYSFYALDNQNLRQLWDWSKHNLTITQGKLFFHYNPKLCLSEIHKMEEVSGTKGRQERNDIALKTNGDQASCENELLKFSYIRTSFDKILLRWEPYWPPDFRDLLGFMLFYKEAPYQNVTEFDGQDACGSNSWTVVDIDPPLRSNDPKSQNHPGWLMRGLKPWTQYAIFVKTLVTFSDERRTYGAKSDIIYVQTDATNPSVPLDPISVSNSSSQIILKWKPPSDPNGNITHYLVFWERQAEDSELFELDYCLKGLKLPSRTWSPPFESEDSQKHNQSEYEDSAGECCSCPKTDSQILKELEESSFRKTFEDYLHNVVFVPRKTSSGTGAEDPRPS
T1 sequence (P06213 763-1382 limits assumed): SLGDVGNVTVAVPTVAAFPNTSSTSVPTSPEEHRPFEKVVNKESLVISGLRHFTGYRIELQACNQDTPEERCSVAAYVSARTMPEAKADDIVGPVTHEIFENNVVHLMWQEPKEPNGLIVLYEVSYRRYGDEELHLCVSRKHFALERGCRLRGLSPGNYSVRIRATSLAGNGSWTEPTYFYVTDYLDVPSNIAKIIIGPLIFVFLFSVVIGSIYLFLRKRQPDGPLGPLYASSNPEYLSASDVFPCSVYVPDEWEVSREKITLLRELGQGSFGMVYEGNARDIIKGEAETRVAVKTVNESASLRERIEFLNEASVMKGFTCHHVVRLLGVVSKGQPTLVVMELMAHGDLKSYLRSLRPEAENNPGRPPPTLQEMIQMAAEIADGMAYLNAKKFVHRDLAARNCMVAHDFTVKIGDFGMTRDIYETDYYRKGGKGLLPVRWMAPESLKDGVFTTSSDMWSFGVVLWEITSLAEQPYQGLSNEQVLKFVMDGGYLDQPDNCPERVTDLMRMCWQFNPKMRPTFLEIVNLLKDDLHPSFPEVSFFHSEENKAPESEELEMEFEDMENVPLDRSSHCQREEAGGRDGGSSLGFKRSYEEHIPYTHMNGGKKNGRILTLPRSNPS
Chain of Mitogen-activated protein kinase 14 (Q16539 whole entry): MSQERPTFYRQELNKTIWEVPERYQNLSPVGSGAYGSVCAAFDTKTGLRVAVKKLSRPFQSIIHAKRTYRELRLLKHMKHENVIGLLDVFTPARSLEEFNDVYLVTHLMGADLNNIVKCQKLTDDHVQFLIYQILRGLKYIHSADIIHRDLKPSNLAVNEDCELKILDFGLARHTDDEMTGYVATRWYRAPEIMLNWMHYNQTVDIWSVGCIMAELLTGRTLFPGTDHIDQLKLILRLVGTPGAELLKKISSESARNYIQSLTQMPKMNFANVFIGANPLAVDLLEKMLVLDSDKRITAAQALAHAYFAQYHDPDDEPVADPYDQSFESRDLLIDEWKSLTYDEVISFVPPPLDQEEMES
Chain of Receptor tyrosine-protein kinase erbB-4 (Q15303 whole entry): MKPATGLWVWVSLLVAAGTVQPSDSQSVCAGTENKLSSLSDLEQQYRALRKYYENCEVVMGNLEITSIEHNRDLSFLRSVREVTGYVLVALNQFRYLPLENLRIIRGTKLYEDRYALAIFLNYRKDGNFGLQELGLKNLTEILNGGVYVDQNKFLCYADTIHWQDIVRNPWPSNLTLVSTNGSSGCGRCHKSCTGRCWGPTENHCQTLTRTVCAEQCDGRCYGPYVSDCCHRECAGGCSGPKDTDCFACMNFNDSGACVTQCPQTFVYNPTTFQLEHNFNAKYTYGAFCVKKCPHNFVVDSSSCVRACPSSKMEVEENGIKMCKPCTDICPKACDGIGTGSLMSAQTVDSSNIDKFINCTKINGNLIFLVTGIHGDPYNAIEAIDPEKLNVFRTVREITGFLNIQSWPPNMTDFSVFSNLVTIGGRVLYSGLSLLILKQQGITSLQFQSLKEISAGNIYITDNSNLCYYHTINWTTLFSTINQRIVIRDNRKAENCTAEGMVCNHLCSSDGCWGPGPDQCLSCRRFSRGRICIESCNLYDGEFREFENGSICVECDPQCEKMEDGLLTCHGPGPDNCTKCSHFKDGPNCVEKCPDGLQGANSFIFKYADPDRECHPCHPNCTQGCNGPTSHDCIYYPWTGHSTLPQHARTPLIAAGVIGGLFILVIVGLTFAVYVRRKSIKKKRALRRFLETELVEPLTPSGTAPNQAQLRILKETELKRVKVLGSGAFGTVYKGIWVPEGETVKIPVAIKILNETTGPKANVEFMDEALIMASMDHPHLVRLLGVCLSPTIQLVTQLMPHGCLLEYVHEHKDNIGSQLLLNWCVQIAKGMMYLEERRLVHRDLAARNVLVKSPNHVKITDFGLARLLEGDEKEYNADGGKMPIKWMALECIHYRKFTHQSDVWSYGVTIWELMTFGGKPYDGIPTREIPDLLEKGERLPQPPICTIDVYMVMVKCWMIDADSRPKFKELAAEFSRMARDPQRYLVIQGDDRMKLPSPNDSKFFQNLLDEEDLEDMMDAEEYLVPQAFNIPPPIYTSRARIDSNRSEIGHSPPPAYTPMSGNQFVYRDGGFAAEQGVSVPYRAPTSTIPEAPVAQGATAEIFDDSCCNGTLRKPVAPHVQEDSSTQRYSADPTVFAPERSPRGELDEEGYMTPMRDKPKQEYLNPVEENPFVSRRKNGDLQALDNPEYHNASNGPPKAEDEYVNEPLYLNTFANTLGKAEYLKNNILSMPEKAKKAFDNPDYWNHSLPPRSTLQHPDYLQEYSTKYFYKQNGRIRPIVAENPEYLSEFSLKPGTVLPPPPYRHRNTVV
Chain of Aurora kinase B (Q96GD4 whole entry): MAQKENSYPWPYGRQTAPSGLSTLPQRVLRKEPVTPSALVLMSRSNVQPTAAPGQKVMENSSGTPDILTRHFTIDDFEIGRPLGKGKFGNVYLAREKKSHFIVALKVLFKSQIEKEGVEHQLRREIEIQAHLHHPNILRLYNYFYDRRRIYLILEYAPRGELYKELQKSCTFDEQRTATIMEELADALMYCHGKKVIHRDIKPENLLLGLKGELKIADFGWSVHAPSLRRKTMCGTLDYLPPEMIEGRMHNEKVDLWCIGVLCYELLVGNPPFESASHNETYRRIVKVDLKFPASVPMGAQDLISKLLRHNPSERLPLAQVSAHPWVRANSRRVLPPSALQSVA

| Compound | IC50 [1] [nM] | IC50 [4] [nM] | IC50 [9] [nM] | IC50 [10] [nM] | IC50 [12] [nM] | IC50 (Aurora kinase B) [nM] | Ki [16] [nM] | IC50 [19] [nM] | IC50 (Aurora kinase A) [nM] | Ki (Insulin receptor [22]) [nM] | IC50 [24] [nM] | IC50 (Insulin receptor [26]) [nM] | IC50 [27] [nM] | AUC (Mus musculus [28]) [ng·h/mL] | CL/F [29] [mL/min/kg] | further results |
| --- | --- | --- | --- | --- | --- | --- | --- | --- | --- | --- | --- | --- | --- | --- | --- | --- |
| CCc1cc(Nc2nccc(-c3c(-c4ccc(OC)c(C(=O)Nc5c(F)cccc5F)c4)nc4ccccn34)n2)c(OC)cc1N1CCC(N2CCN(S(C)(=O)=O)CC2)CC1 | 11000 | > 10000 | > 3000 | > 25000 | 22 | 4500 | 1.6 | > 10000 | > 1500 | 1.3 | 27 | 25 | > 2000 |  |  | IC50 [2]: 61 nM; Vdss (Canis familiaris [3]): 4.7 L/kg; IC50 (A549): > 20000 nM; AUC (Rattus norvegicus [5]): 1220 ng·h/mL; IC50 (Insulin receptor [6]): 19 nM; Vdss (Rattus norvegicus [7]): 7.5 L/kg; AUC (Canis familiaris [8]): 870 ng·h/mL; bioavailability [11]: 63%; CL/F [13]: 8.7 mL/min/kg; bioavailability [14]: 47%; bioavailability [15]: 97%; IC50 (LP-1): 104 nM; AUC (Cynomolgus monkey [17]): 1070 ng·h/mL; CL/F [18]: 5.8 mL/min/kg; IC50 [20]: 35 nM; Vdss (Cynomolgus monkey [21]): 9.8 L/kg; IC50 [23]: 81 nM; IC50 (COLO 205): 124 nM; CL/F [25]: 13.9 mL/min/kg; IC50 (HFF): > 20000 nM |
| COc1cc(N2CCC(N3CCCC3)CC2)ccc1Nc1nccc(-c2c(-c3cccc(C(=O)Nc4c(F)cccc4F)c3)nc3ccccn23)n1 |  |  |  |  | 38 |  |  |  |  |  | 2 |  |  | 121 |  |  |
| COc1cc(N2CCC(N3CCOCC3)CC2)ccc1Nc1nccc(-c2c(-c3cccc(C(=O)Nc4c(F)cccc4F)c3)nc3ccccn23)n1 |  |  |  |  | 41 |  |  |  |  |  | 2 |  |  | 276 |  |  |
| COc1cc(N2CCC(N3CCCCC3)CC2)ccc1Nc1nccc(-c2c(-c3cccc(C(=O)Nc4c(F)cccc4F)c3)nc3ccccn23)n1 |  |  |  |  | 38 |  |  |  |  |  | 2 |  |  |  | 13.4 | AUC (Mus musculus [30]): 239 ng·h/mL |
| COc1cc(N2CCC(N3CCN(S(C)(=O)=O)CC3)CC2)ccc1Nc1nccc(-c2c(-c3cccc(C(=O)Nc4c(F)cccc4F)c3)nc3ccccn23)n1 | 440 | 57 | 1200 | 74 | 36 | 200 | 5.2 | 72 | 1600 | 2.2 | 5 | 5 | 80 | 1060 | 13.6 |  |
| COc1cc(N2CCC(N3CC[C@@H](F)C3)CC2)ccc1Nc1nccc(-c2c(-c3cccc(C(=O)Nc4c(F)cccc4F)c3)nc3ccccn23)n1 |  |  |  |  | 40 |  |  |  |  |  | 2 |  |  | 494 |  |  |
